ChEMBL document CHEMBL2057149 (J Med Chem, 2012)
Activity calls are given as the source filed them. The calls are words filed in the database; no cut-off is given here.

What was measured:
Plasma [1] = experiment: Anticoagulant activity in pooled human plasma assessed as activated partial thromboplastin time at 0.1 mg/ml; format: ADME, cell-free
Summary of the method: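 APTT of pooled normal human plasma measured with compound at 0–100 μg/mL in PBS on a ball coagulameter, using unfractionated heparin as the reference. Normal range 26–36 s; coefficient of variation 2% at 36 s and 5–7% at 90 s or above. Values are the mean of two determinations.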

HMVEC [2] = experiment: Antiangiogenic activity in FGF2-stimulated HMVEC cells after 72 hrs by CellTiter assay; format: functional, cell-based; conditions: Homo sapiens
HUVEC [3] = experiment: Antiangiogenic activity in FGF1-stimulated HUVEC cells after 72 hrs by CellTiter assay; format: functional, cell-based; conditions: Homo sapiens
HUVEC [4] = experiment: Antiangiogenic activity in VEGF-stimulated HUVEC cells after 72 hrs by CellTiter assay; format: functional, cell-based; conditions: Homo sapiens
HUVEC [5] = experiment: Antiangiogenic activity in FGF2-stimulated HUVEC cells after 72 hrs by CellTiter assay; format: functional, cell-based; conditions: Homo sapiens
Heparanase = molecular target: T1, Heparanase (Homo sapiens, UniProt Q9Y251); experiment: Inhibition of human recombinant heparanase after 2 to 24 hrs by WST1 dye based fondaparinux assay
T1 sequence (Q9Y251 whole entry): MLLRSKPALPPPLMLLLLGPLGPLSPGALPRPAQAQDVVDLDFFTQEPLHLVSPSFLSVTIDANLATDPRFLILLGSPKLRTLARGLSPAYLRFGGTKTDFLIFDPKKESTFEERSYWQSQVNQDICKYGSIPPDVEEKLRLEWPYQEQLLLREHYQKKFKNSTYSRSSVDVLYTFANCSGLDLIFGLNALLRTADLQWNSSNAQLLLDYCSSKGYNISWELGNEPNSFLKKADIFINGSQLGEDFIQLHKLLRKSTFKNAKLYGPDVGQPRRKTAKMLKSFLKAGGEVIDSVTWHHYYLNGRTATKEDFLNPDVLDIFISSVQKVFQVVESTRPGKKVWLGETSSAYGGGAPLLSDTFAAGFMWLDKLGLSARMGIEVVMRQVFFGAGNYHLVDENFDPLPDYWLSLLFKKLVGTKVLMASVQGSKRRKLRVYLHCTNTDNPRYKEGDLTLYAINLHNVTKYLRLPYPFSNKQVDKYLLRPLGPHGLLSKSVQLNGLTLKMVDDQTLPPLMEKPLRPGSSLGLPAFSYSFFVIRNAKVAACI

[6] = molecular target: Fibroblast growth factor 1 (Homo sapiens, UniProt P05230); experiment: Binding affinity to FGF-1 by surface plasmon resonance assay
Fibroblast growth factor 1, sequence (P05230 whole entry): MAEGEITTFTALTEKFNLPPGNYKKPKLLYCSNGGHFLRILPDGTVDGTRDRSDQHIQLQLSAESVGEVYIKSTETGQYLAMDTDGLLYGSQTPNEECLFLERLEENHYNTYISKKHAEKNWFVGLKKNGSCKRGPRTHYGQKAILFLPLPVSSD
Summary of the method: (§1)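 Solution-affinity SPR on heparin-coated CM4 chips. FGF-1 measured in HBS-EP (10 mM HEPES pH 7.4, 150 mM NaCl, 3.0 mM EDTA, 0.005% polysorbate 20); FGF-2 measured in HBS-EP with 300 mM NaCl. Kd is the average of at least duplicate measurements ± SD.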

HMVEC [7] = experiment: Antiangiogenic activity in VEGF-stimulated HMVEC cells after 72 hrs by CellTiter assay; format: functional, cell-based; conditions: Homo sapiens
[8] = molecular target: Fibroblast growth factor 2 (Homo sapiens, UniProt P09038); experiment: Binding affinity to FGF-2 by surface plasmon resonance assay; summary of the method: as §1
Fibroblast growth factor 2, sequence (P09038 143-288 limits assumed): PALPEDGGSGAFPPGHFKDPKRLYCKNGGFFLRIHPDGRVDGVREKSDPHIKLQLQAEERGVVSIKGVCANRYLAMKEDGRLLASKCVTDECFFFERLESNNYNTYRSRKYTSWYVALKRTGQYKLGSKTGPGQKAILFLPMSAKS

Aorta [9] = experiment: Antiangiogenic activity in Sprague-Dawley rat aorta assessed as inhibition of tube formation dosed daily at 10 uM measured up to 8 days by matrigel assay; format: functional
Summary of the method: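 Aortas from 6–10-week Sprague–Dawley rats were cut into 1 mm rings, bisected and embedded in Matrigel. Cultured in EBM-2 with 2% FCS and supplements except heparin, without exogenous growth factors. Compound was usually given at two concentrations within 1–50 μM from 10 mM PBS stocks, replenished every 48 h. Microvessels were scored 0–5 up to 8 days by two independent investigators.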

HMVEC [10] = experiment: Antiangiogenic activity in FGF1-stimulated HMVEC cells after 72 hrs by CellTiter assay; format: functional, cell-based; conditions: Homo sapiens
Plasma [11] = experiment: Anticoagulant activity in pooled human plasma assessed as prolongation of the recalcification time at 0.1 mg/ml by Heptest assay; format: ADME, cell-free
Summary of the method: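 Heptest clotting time in pooled normal human plasma; normal range 13–20 s. Values are the mean of two determinations.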

[12] = molecular target: Vascular endothelial growth factor A (Homo sapiens) (UniProt P15692); experiment: Binding affinity to VEGF by surface plasmon resonance assay
HUVEC [13] = experiment: Antiangiogenic activity in HUVEC cells assessed as inhibition of tube formation at 10 uM after 18 hrs by matrigel assay; format: functional; conditions: Homo sapiens
Summary of the method: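 HUVECs (passage 4 or 5, 70–80% confluent) suspended at 4 × 10⁵/mL in EGM2 with all supplements except heparin, mixed 1:1 with compound (final 10, 50 or 100 μM) in triplicate. Plated on growth factor-reduced Matrigel for 18 h. Branching nodes joining ≥3 tubules counted manually by phase-contrast microscopy. Reported as % inhibition versus untreated cells.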

Aorta [14] = experiment: Cytotoxicity against Sprague-Dawley rat aorta assessed as VEGF-induced microvessel formation measured 6 days post compound treatment grown on fresh medium containing VEGF; format: tissue-based; conditions: 144 h
Summary of the method: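 Viability check on rat aortic ring cultures: after compound exposure, compound/medium withdrawn on day 6 or 7 and replaced with complete medium containing VEGF (typically 10 ng/mL) for up to 7 further days. Renewed microvessel sprouting taken as evidence of viable tissue.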

HUVEC [15] = experiment: Antiangiogenic activity in HUVEC cells assessed as inhibition of tube formation after 18 hrs by matrigel assay; format: functional, cell-based; conditions: Homo sapiens
Summary of the method: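 HUVECs at passage 4–5 (70–80% confluent) resuspended at 4 × 10⁵/mL in EGM2 with all supplements except heparin. Cells mixed with compound to final 10, 50 or 100 μM and plated in triplicate on growth-factor-reduced Matrigel for 18 h. Branching nodes joining three or more tubules counted by phase-contrast microscopy; percent inhibition versus untreated cells.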

Aorta [16] = experiment: Antiangiogenic activity in Sprague-Dawley rat aorta assessed as inhibition of tube formation measured up to 8 days by matrigel assay; format: functional, tissue-based; conditions: 192 h
Summary of the method: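 Aortas from 6–10-week Sprague–Dawley rats cut into 1 mm rings, bisected and embedded in Matrigel. Cultured in EBM-2 with 2% FCS, supplements but no heparin and no added growth factor. Compound usually given at two concentrations within 1–50 μM (10 mM PBS stock), medium renewed every 48 h. Microvessels scored 0–5 up to 8 days by two independent observers.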

Rattus norvegicus = experiment: Elimination half life in Sprague-Dawley rat at 10 mg/kg, sc using [3H]-labeled compound administered as three bolus doses at 96 hrs interval; format: ADME, organism-based; design: dose 10 mg/kg, route subcutaneous; conditions: in vivo

Ki (Heparanase)	Kd [6]	Structure (SMILES)	APTT (Plasma [1])	Activity (HMVEC [2])	IC50 (HUVEC [3])	IC50 (HUVEC [4])	IC50 (HUVEC [5])	Activity (HMVEC [7])	Kd [8]	inhibition (INH) (Aorta [9])	Activity (HMVEC [10])	Time (Plasma [11])	Kd [12]	inhibition at 10 µM (HUVEC [13])	Activity (Aorta [14])	IC50 (HUVEC [15])	IC50 (Aorta [16])	beta t1/2 (Rattus norvegicus)
3.7 nM	9.7 nM	CC(C)CCC[C@@H](C)[C@H]1CC[C@H]2[C@@H]3CC[C@H]4C[C@@H](OCc5cn([C@@H]6O[C@H](COS(=O)(=O)[O-])[C@@H](O[C@H]7O[C@H](COS(=O)(=O)[O-])[C@@H](O[C@H]8O[C@H](COS(=O)(=O)[O-])[C@@H](O[C@H]9O[C@H](COS(=O)(=O)[O-])[C@@H](OS(=O)(=O)[O-])[C@H](OS(=O)(=O)[O-])[C@H]9OS(=O)(=O)[O-])[C@H](OS(=O)(=O)[O-])[C@H]8OS(=O)(=O)[O-])[C@H](OS(=O)(=O)[O-])[C@H]7OS(=O)(=O)[O-])[C@H](OS(=O)(=O)[O-])[C@H]6OS(=O)(=O)[O-])nn5)CC[C@]4(C)[C@H]3CC[C@]12C.[Na+].[Na+].[Na+].[Na+].[Na+].[Na+].[Na+].[Na+].[Na+].[Na+].[Na+].[Na+].[Na+]	104 s	Active	2300 nM	2200 nM	640 nM	Active	390 nM	>80%	Active	45.5 s	95 nM					
6 nM	0.44 nM	CCCCCCCCCCCCCCCCCC(=O)NCCCO[C@H]1O[C@H](COS(=O)(=O)[O-])[C@@H](OS(=O)(=O)[O-])[C@H](OS(=O)(=O)[O-])[C@@H]1O[C@H]1O[C@H](COS(=O)(=O)[O-])[C@@H](OS(=O)(=O)[O-])[C@H](O[C@H]2O[C@H](COS(=O)(=O)[O-])[C@@H](OS(=O)(=O)[O-])[C@H](O[C@H]3O[C@H](COS(=O)(=O)[O-])[C@@H](OS(=O)(=O)[O-])[C@H](OS(=O)(=O)[O-])[C@@H]3OS(=O)(=O)[O-])[C@@H]2OS(=O)(=O)[O-])[C@@H]1OS(=O)(=O)[O-].[Na+].[Na+].[Na+].[Na+].[Na+].[Na+].[Na+].[Na+].[Na+].[Na+].[Na+].[Na+].[Na+]	68.1 s	Active	1540 nM	600 nM	700 nM	Active	108 nM		Active	24.5 s	40 nM	> 80%				
		CC(C)CCC[C@@H](C)[C@H]1CC[C@H]2[C@@H]3CC[C@H]4C[C@@H](O[C@@H]5O[C@H](COS(=O)(=O)[O-])[C@@H](O[C@H]6O[C@H](COS(=O)(=O)[O-])[C@@H](O[C@H]7O[C@H](COS(=O)(=O)[O-])[C@@H](O[C@H]8O[C@H](COS(=O)(=O)[O-])[C@@H](OS(=O)(=O)[O-])[C@H](OS(=O)(=O)[O-])[C@H]8OS(=O)(=O)[O-])[C@H](OS(=O)(=O)[O-])[C@H]7OS(=O)(=O)[O-])[C@H](OS(=O)(=O)[O-])[C@H]6OS(=O)(=O)[O-])[C@H](OS(=O)(=O)[O-])[C@H]5OS(=O)(=O)[O-])CC[C@]4(C)[C@H]3CC[C@]12C.[Na+].[Na+].[Na+].[Na+].[Na+].[Na+].[Na+].[Na+].[Na+].[Na+].[Na+].[Na+].[Na+]	71.9 s	Active				Active	390 nM	>80%	Active	28.6 s	28.9 nM	> 80%	Non-toxic	2000 nM	1100 nM	> 50 h

Structure (SMILES)	Ki (Heparanase)	Kd [6]	APTT (Plasma [1])	Activity (HMVEC [2])	IC50 (HUVEC [3])	IC50 (HUVEC [4])	IC50 (HUVEC [5])	Activity (HMVEC [7])	Kd [8]	inhibition (INH) (Aorta [9])	Activity (HMVEC [10])	Time (Plasma [11])	Kd [12]	inhibition at 10 µM (HUVEC [13])	Activity (Aorta [14])	IC50 (HUVEC [15])	IC50 (Aorta [16])	beta t1/2 (Rattus norvegicus)
CC(C)CCC[C@@H](C)[C@H]1CC[C@H]2[C@@H]3CC[C@H]4C[C@@H](O[C@H]5O[C@H](COS(=O)(=O)[O-])[C@@H](OS(=O)(=O)[O-])[C@H](OS(=O)(=O)[O-])[C@@H]5O[C@H]5O[C@H](COS(=O)(=O)[O-])[C@@H](OS(=O)(=O)[O-])[C@H](O[C@H]6O[C@H](COS(=O)(=O)[O-])[C@@H](OS(=O)(=O)[O-])[C@H](O[C@H]7O[C@H](COS(=O)(=O)[O-])[C@@H](OS(=O)(=O)[O-])[C@H](OS(=O)(=O)[O-])[C@@H]7OS(=O)(=O)[O-])[C@@H]6OS(=O)(=O)[O-])[C@@H]5OS(=O)(=O)[O-])CC[C@]4(C)[C@H]3CC[C@]12C.[Na+].[Na+].[Na+].[Na+].[Na+].[Na+].[Na+].[Na+].[Na+].[Na+].[Na+].[Na+].[Na+]	5.8 nM	0.6 nM	94 s	Active	1290 nM	1200 nM	800 nM	Active	160 nM	>80%	Active	28 s	22 nM	> 80%				
